Results of several laboratories.
PIK3CA M1043I: Phosphatidylinositol 4,5-bisphosphate 3-kinase catalytic subunit alpha isoform (PIK3CA, Homo sapiens, UniProt P42336, M1043I)
PIK3CA H1047L: Phosphatidylinositol 4,5-bisphosphate 3-kinase catalytic subunit alpha isoform (PIK3CA, Homo sapiens, UniProt P42336, H1047L)
PIK3CA Q546K: Phosphatidylinositol 4,5-bisphosphate 3-kinase catalytic subunit alpha isoform (PIK3CA, Homo sapiens, UniProt P42336, Q546K)
PIK3CA I800L: Phosphatidylinositol 4,5-bisphosphate 3-kinase catalytic subunit alpha isoform (PIK3CA, Homo sapiens, UniProt P42336, I800L)
PIK3CA E542K: Phosphatidylinositol 4,5-bisphosphate 3-kinase catalytic subunit alpha isoform (PIK3CA, Homo sapiens, UniProt P42336, E542K)
PIK3CA E545K: Phosphatidylinositol 4,5-bisphosphate 3-kinase catalytic subunit alpha isoform (PIK3CA, Homo sapiens, UniProt P42336, E545K)

C[C@@H]1CCN(c2nccc(-c3cnn4ncccc34)n2)C1  remaining binding (Phosphatidylinositol 4,5-bisphosphate 3-kinase catalytic subunit alpha isoform (PIK3CA, Homo sapiens, UniProt P42336); binding; 1 µM): 100%
Cc1cnc(Nc2ccc(C(=O)N3CCC(N4CCCC4)CC3)cc2)nc1-c1cc2ccccc2s1  remaining binding (PIK3CA M1043I; binding, competition with immobilised ligand; 1 µM): 74%
N[C@H]1CCN(c2nccc(-c3cnn4ncccc34)n2)C1  remaining binding (PIK3CA M1043I; binding; 1 µM): 91%
C[C@H](NC(=O)c1cnc2n1[C@](C)(Cc1ccc(C#N)cc1)C(=O)N2c1cc(Cl)c(F)c(Cl)c1)C(=O)NC1(c2ccccn2)CC1  remaining binding (PIK3CA H1047L; cell-free assay, competition with immobilised ligand; 1 µM): 81%
O=C(c1ccc(Nc2ncc(Cl)c(-c3cc4ccccc4s3)n2)cc1)N1CCC(N2CCCC2)CC1  remaining binding (PIK3CA M1043I; binding, competition with immobilised ligand; 1 µM): 62%
COc1cnc(Nc2cccc(S(N)(=O)=O)c2)nc1N1CCN(c2ccccc2)C(=O)C1  remaining binding (PIK3CA Q546K; binding, competition with immobilised ligand; 1 µM): 100%
CCC(=N\O)/C(C)=C/c1ccc(F)cc1  remaining binding (PIK3CA M1043I; cell-free assay, competition with immobilised ligand; 1 µM): 88%
CN(C)c1nccc(-c2cnn3ncccc23)n1  remaining binding (PIK3CA I800L; binding; 1 µM): 96%
CCS(=O)(=O)c1cc2cc(C[C@@](O)(CC(C)(C)c3ccc(F)cc3C(N)=O)C(F)(F)F)[nH]c2cn1  remaining binding (PIK3CA M1043I; cell-free assay, competition with immobilised ligand; 1 µM): 99%
F[C@@H]1CCN(c2nccc(-c3cnn4ncccc34)n2)C1  remaining binding (PIK3CA Q546K; binding; 1 µM): 55%
c1cncc(-c2cccc(Nc3nccc(NC4CCCCC4)n3)c2)c1  remaining binding (Phosphatidylinositol 4,5-bisphosphate 3-kinase catalytic subunit alpha isoform (PIK3CA, Homo sapiens, UniProt P42336, E545A); binding, competition with immobilised ligand; 10 µM): 80%
O=C(NCC1CCOCC1)c1n[nH]cc1NC(=O)c1c(F)cccc1F  remaining binding (PIK3CA M1043I; binding, competition with immobilised ligand; 1 µM): 100%
COc1ncc2cc3ccccc3nc2c1C#N  remaining binding (PIK3CA H1047L; cell-free assay, competition with immobilised ligand; 5 µM): 98%
C[C@@H](c1ccc(-n2cnc3c(N)ncnc32)cc1)N1CCc2nn(C)c(Cc3ccccc3)c2C1=O  remaining binding (Phosphatidylinositol 4,5-bisphosphate 3-kinase catalytic subunit alpha isoform (PIK3CA, Homo sapiens, UniProt P42336, C420R); binding, competition with immobilised ligand; 0.1 µM): 98%
O=C(NCCCN1CCOCC1)c1ccc(Nc2nccc(-c3cc4ccccc4s3)n2)cc1  remaining binding (PIK3CA I800L; binding, competition with immobilised ligand; 1 µM): 13%
c1cnn2ncc(-c3ccnc(N4CCC45COC5)n3)c2c1  remaining binding (PIK3CA E542K; binding; 1 µM): 86%
O=C(N[C@H]1CCCCC/C=C\C2C[C@@]2(C(=O)O)NC(=O)[C@@H]2C[C@@H](Oc3ccncc3)CN2C1=O)OC1CCCC1 (stereo partly shown)  remaining binding (PIK3CA E542K; binding, competition with immobilised ligand; 1 µM): 96%
CCN1CCN(Cc2ccc(C(=O)Nc3ccc(C)c(Oc4ccc5c(c4)CC(=O)N5)c3)cc2C(F)(F)F)CC1  remaining binding (PIK3CA E545K; binding, competition with immobilised ligand; 1 µM): 93%
CS(=O)(=O)N1CCCC(NC(=O)[C@H](CCC2CCCCC2)NC(=O)c2ccc(CNc3ncnc4c3nnn4-c3ccccc3)cc2)C1 (stereo partly shown)  remaining binding (PIK3CA E545K; cell-free assay, competition with immobilised ligand; 0.1 µM): 53%
CC1CCCN1c1nccc(-c2cnn3ncccc23)n1 (stereo not shown)  remaining binding (PIK3CA Q546K; binding; 1 µM): 42%
CNC(=O)[C@@H]1CC[C@@H](n2c(-c3ccc4cnccc4c3)nc3ccc(C(=O)NCc4cccc(C(N)=O)c4)cc32)C1  remaining binding (PIK3CA M1043I; binding, competition with immobilised ligand; 1 µM): 79%
COc1cc(-c2cn(C3CCc4ccccc4N(CC(F)(F)F)C3=O)nn2)ccc1-n1ccc(C)n1 (stereo not shown)  remaining binding (PIK3CA E542K; cell-free assay, competition with immobilised ligand; 1 µM): 82%
